Most compounds without a hit are left out; they make up all but 3.5% or so of the library.
thrombin 1536: inhibitors of human thrombin; P00734; alpha-thrombin, Boc-VPR-AMC fluorogenic substrate cleavage; inhibition, % at 5 µM; 220,000 compounds, 0.26% hits;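 active = inhibition at or above 40%; inactive = inhibition below 40%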
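Material: human alpha-thrombin enzyme / Medium: pH 7.5 Tris (50 mM) with NaCl 150 mM, Tween 20 0.05% / Compound: single-point dosing at 5 µM, 0.2% DMSO / Incubation: enzyme reaction carried out at room temperature / Detection: AMC fluorescence, 355/460 nm / Read-out basis: percent inhibition scaled between no-compound controls and no-enzyme blanks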
FXIa inh: factor XIa (human) inhibition. inhibition, % at 5 µM. 220,000 compounds, 0.14% hits. purified FXIa, Boc-Glu-Ala-Arg-AMC fluorogenic substrate. P03951. AID 798;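 active = inhibition of at least 40%; inactive = inhibition below 40%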;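 also: fluorescence of freed AMC excited at 355 nm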
FXIIa inh: inhibitors of human coagulation factor XIIa | purified FXIIa, Boc-QGR-AMC fluorogenic substrate, 2 h | inhibition, % at 5 µM | 220,000 compounds, 0.3% hits; in the data active = inhibition above about 40%
AHR act: activators of human aryl hydrocarbon receptor. P35869. AHR-responsive luciferase reporter cells, luminescence. activation, % at 5 µM. 320,000 compounds, 2.5% hits; in the data active = activation above about 47%
Target sequence (P35869 whole entry, looked up): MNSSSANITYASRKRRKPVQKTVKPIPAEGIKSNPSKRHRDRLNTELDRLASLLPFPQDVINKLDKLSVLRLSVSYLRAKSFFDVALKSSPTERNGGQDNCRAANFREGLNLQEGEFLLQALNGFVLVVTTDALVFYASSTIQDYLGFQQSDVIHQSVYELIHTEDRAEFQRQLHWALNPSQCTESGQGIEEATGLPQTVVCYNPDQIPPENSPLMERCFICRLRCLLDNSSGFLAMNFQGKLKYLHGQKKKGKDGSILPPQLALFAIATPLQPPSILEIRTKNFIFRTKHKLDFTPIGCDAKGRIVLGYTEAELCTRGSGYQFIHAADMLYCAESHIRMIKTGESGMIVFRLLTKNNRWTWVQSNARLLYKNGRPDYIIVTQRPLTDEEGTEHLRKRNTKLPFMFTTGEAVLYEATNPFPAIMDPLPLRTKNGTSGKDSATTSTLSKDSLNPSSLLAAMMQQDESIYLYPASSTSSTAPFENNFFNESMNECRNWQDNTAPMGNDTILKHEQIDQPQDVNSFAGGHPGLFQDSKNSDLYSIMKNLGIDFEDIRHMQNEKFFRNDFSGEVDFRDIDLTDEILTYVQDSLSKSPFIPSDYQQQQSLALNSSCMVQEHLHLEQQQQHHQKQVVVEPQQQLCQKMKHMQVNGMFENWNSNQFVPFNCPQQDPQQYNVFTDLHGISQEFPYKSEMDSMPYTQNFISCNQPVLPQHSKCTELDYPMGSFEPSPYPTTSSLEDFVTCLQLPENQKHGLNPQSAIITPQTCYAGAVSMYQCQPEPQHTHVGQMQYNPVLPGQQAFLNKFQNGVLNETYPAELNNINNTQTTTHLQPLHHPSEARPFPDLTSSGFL
hK5 inh: blocks human kallikrein 5 protease activity; Q9Y337; recombinant hK5, fluorogenic AMC substrate cleavage; inhibition, % at 5 µM; 210,000 compounds, 0.59% hits;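 active = inhibition of 40% or more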
STAT3 activator: STAT3 signaling activation; AID 871; 190,000 compounds, 0.91% hits; U3A cells, IL-6 STAT3-luciferase reporter, luminescence; 100% = signal with IL-6 EC80 alone; activation (% of control), % at 5.6 µM;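 active = activation above the screen-wide mean of compound activation plus 3 SD, cut at about 130% in these data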
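Material: human STAT1-deficient U3A cells with stable STAT3-luciferase reporter / Probe or stimulus: IL-6 stimulus at 33 ng/mL final / Schedule: 1 h compound pre-exposure, 6 h IL-6 stimulation, 37 °C / Technique: luminescence / Read-out basis: percent of IL-6-only median luminescence / Control set: IL-6-only high control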
Each line names hits and unclear results; the compound was inactive in the other large screens.

CCOc1ccccc1NC(=O)c1ccc2c(c1)C(=O)N(CC1CCCO1)C2=O (stereo unspecified)	AHR act 73 (no result: thrombin 1536, FXIa inh, FXIIa inh, hK5 inh, STAT3 activator)
O=C(N/C(=C/c1ccc(Br)cc1)c1nc2ccccc2[nH]1)c1ccco1	AHR act 67
CSc1c(CC(=O)Nc2ccccc2)n(C)c2ccccc12	AHR act 58.4 (no result: thrombin 1536, FXIa inh, FXIIa inh, hK5 inh, STAT3 activator)
CC(=O)Nc1ccccc1-c1nc2ccc(C(=O)N3CCN(c4ccccc4)CC3)cc2[nH]c1=O	none
COc1ccc(-c2cc(-c3cc(C)ccc3O)[nH]n2)cc1	STAT3 activator 140
O=C(NNC(=O)c1ccc([N+](=O)[O-])cc1Cl)c1ccncc1	none
COc1ccc(C(=O)c2c3ccccc3[n+]([O-])n2CCCN)cc1	none (no result: thrombin 1536, FXIa inh, FXIIa inh, hK5 inh, STAT3 activator)
CCNC(=S)Nc1cc2oc3ccccc3c2cc1OC	AHR act 70 (no result: thrombin 1536, FXIa inh, FXIIa inh, hK5 inh, STAT3 activator)
CCC(CO)n1c(SCc2cc(=O)oc3cc(C)ccc23)nc2ccccc2c1=O (stereo unspecified)	FXIIa inh 42
CC(C)Oc1cccc(-c2cc(C(=O)NC(=S)N(C)c3ccccc3C(=O)O)c3ccccc3n2)c1	AHR act 49.7
CCC(=O)Nc1cc2c(cc1C(=O)c1ccccc1)OCCO2	none
COc1ccc(S(=O)(=O)N[C@@H](C)C(=O)OCC(=O)Nc2cc3oc4ccccc4c3cc2OC)cc1	none
COc1cc(OC)cc(C(=O)NNC(=O)CCC(=O)c2cc(C)sc2C)c1	none (no result: thrombin 1536, FXIa inh, FXIIa inh, hK5 inh, STAT3 activator)
Cc1ccc(C)c(NC(=O)CCc2c(C)nn(-c3ccc(N4CCCCC4)nn3)c2C)c1	none (no result: thrombin 1536, FXIa inh, FXIIa inh, hK5 inh, STAT3 activator)
C=CCn1c(NC(=O)c2ccco2)nc2ccccc21	AHR act 68.0 (no result: thrombin 1536, FXIa inh, FXIIa inh, hK5 inh, STAT3 activator)
S=c1[nH]nc(-c2ccccc2)n1CC1CCCO1 (stereo unspecified)	none
O=C(CN(Cc1cccs1)C(=O)CNS(=O)(=O)c1ccccc1)NC1CCCC1	none
Cc1csc(CNC(=O)C2CCC(=O)N(CCc3cccc(F)c3)C2)n1 (stereo unspecified)	none (no result: thrombin 1536, FXIa inh, FXIIa inh, hK5 inh, STAT3 activator)
NC(=O)CCn1c(C(=O)c2cc(Cl)c(N)c(Cl)c2)c2ccccc2[n+]1[O-]	AHR act 76 (no result: thrombin 1536, FXIa inh, FXIIa inh, hK5 inh, STAT3 activator)
COc1cc(CCC(=O)Nc2cccc(C(F)(F)F)c2)cc(OC)c1OC	thrombin 1536 41
Cc1nnc(-c2cccc(Br)c2)c2cn(-c3ccc(Br)cc3)nc12	AHR act 89
COC(=O)CSc1cc(C)nc2ccc(OC)cc12	none
CCc1ccc(NC(=O)C(=O)NCC2CCCN2S(=O)(=O)c2cccs2)cc1 (stereo unspecified)	none (no result: thrombin 1536, FXIa inh, FXIIa inh, hK5 inh, STAT3 activator)
O=C(Nc1ccccc1C(=O)N1CCCCC1)c1cc(F)c(F)cc1Cl	none (no result: thrombin 1536, FXIa inh, FXIIa inh, hK5 inh, STAT3 activator)
O=C(Nc1ccc(Cc2ccncc2)cc1)c1ccco1	thrombin 1536 40, hK5 inh 70
CN1c2ccccc2C(O)=C(C(=S)Nc2ccc(F)c(Cl)c2)S1(=O)=O	AHR act 52
CC1CCN(C(=O)C2(NC(=O)Nc3cccc(F)c3)CCCCC2)CC1	none
O=C(C[C@@H]1C/C=C\C[C@@H](Cc2ccc(F)cc2)C(=O)OCCNC1=O)N[C@H](CO)Cc1ccccc1	none (no result: thrombin 1536, FXIa inh, FXIIa inh, hK5 inh, STAT3 activator)
S=C(NCCN1CCOCC1)Nc1ccc(Cl)cc1	hK5 inh 46.5
Clc1ccc(-c2nc(-c3ccccn3)no2)cc1Cl	AHR act 72
[N-]=[N+]=CC(=O)CNC(=O)[C@@H](Cc1ccccc1)N1C(=O)c2ccccc2C1=O	none
O=C(NCCc1csc(-c2cccnc2)n1)c1ccc(Br)o1	AHR act 65
C(=N\NC1=Nc2cccc3cccc1c23)/c1ccccn1	STAT3 activator 157 (no result: AHR act)
O=[N+]([O-])c1cccc(N/N=C/c2cc([N+](=O)[O-])ccc2O)c1	AHR act 54
COc1ccc(OC)c(NC(=O)Cn2c(CCC(=O)O)ccc2-c2ccccc2)c1	STAT3 activator 133.6
COc1cccc(NC(=O)CCNC(=O)N2CC(=O)Nc3ccccc32)c1	none (no result: thrombin 1536, FXIa inh, FXIIa inh, hK5 inh, STAT3 activator)
COc1cccc(CNc2ccc(S(N)(=O)=O)cc2)c1OCc1ccccc1F	AHR act 48.3
CS(=O)(=O)N1CCN(C(=O)c2ccccc2F)CC1	hK5 inh 115.7
O=C1C(C=NCCN2CCOCC2)=C(O)c2ccccc21	none
Cc1ccc(O)c(-c2cc(-c3ccccc3C)[nH]n2)c1	hK5 inh 50 (no result: AHR act)
O=c1c([N+](=O)[O-])cc(C(F)(F)F)cn1Cc1c(Cl)cccc1Cl	none
COc1ccc(C(=O)NC(=S)Nc2cccnc2)cc1[N+](=O)[O-]	AHR act 59
c1ccc2oc(-c3ccc(Nc4nc(N5CCCCC5)nc(N5CCOCC5)n4)cc3)nc2c1	none
O=C(Nc1ccccc1OC(F)F)c1oc2ccccc2c1COc1ccccc1	AHR act 49
Cc1[nH]c2ccccc2c1C(=O)COC(=O)Cn1c(C)nc2ccccc21	hK5 inh 51.7
Cc1cccc(C(=O)Nc2ccnc(-c3cccnc3)n2)c1	none
CC(C)OCCCN1CN(S(=O)(=O)c2cccc(Cl)c2)c2nc3ccccc3nc21	none
O=C(N/N=C/c1ccc[nH]1)c1cc(-c2ccc(Cl)cc2)nc2ccccc12	AHR act 49 (no result: hK5 inh)
Cc1nn2c(-c3ccc(F)cc3)ccnc2c1Cl	AHR act 58 (no result: thrombin 1536, FXIa inh, FXIIa inh, hK5 inh, STAT3 activator)
Cc1ccc(Cl)cc1N1CCN(C(=O)COc2ccc(S(=O)(=O)NC(C)C)cc2)CC1	hK5 inh 46
N#C/C(=C\c1c[nH]c2ccccc12)C(=O)NCC1CCCO1 (stereo unspecified)	none
C/C(=N/NC(=O)c1ccc(Br)o1)c1cccc(NC(=O)c2ccc(C)o2)c1	AHR act 51.4
Cc1nn(-c2ccccc2)c(=O)c2ccccc12	AHR act 61.4
CC(C)N=C(Nc1ccc(Cl)cc1)c1cccnc1	AHR act 79
COc1cc(O)oc1C=Nc1ccc(C(F)(F)F)cc1	AHR act 54
COc1cc(/C=C/C(=O)OCC(=O)Nc2c(C)n(C)n(-c3ccccc3)c2=O)ccc1O	none (no result: thrombin 1536, FXIa inh, FXIIa inh, hK5 inh, STAT3 activator)
O=C(/C=C\c1ccccc1OC(=O)c1ccccc1F)c1cc2ccccc2o1	AHR act 59
CCOc1ccc(S(=O)(=O)N2CCN(C(=O)c3cc([N+](=O)[O-])ccc3N3CCOCC3)CC2)cc1	none (no result: thrombin 1536, FXIa inh, FXIIa inh, hK5 inh, STAT3 activator)
O=C(N=Nc1c(O)[nH]c2ccc([N+](=O)[O-])cc12)c1ccccc1[N+](=O)[O-]	none (no result: STAT3 activator)
O=C(c1cn(-c2ccccc2)nc1-c1cccc(Br)c1)N1CCOCC1	none (no result: FXIIa inh)
Cc1nonc1C1CCCN1C(=O)c1cc(COc2ccc(F)cc2Cl)on1 (stereo unspecified)	none
O=C(Nc1ccc(C#Cc2ccccc2)cc1)C1CC1	STAT3 activator 143
O=C(CCc1nc2ccccc2[nH]c1=O)OCc1ccc(S(=O)(=O)N2CCOCC2)cc1	none
Cc1ccc(O)c(NC(=O)c2ccc3c(c2)C(=O)N(CC(C)C)C3=O)c1	AHR act 73.3 (no result: thrombin 1536, FXIa inh, FXIIa inh, hK5 inh, STAT3 activator)
COCc1cc(=O)n2[nH]c(C)cc2n1	none
CCC(C)(C#CCN1CCCCC1)OC(C)=O (stereo unspecified)	none
S=C(Nc1ccccn1)Nc1ccccc1Cl	AHR act 68
NC(=O)C1CCN(c2nc(-c3cccc(Cl)c3)cs2)CC1	none (no result: thrombin 1536, FXIa inh, FXIIa inh, hK5 inh, STAT3 activator)
O=C1C(C=NCCCN2CCOCC2)=C(O)c2ccccc21	hK5 inh 59
CC(Cl)C(=O)c1c[nH]c2ccccc12 (stereo unspecified)	none
Cc1ccc(N=Nc2c(C)[nH]n(C(N)=S)c2=O)cc1	AHR act 50.6 (no result: thrombin 1536)

Bioassay records (PubChem)
